# Measured values pooled from the literature.
# Each line is one published result; the experiments were not run side by side.
# Observed: cell growth or viability
Structure (SMILES),cell line,test,conditions,measurement,value
COC(=O)c1c(C)ncn1CC(c1cn(C)c2ccccc12)c1cn(C)c2ccccc12,HaCaT,MTS,24 h,CC50,> 20 µM
O=C(N[C@H](CCc1ccccc1)C(=O)c1cc(Cc2ccccc2)on1)[C@H](Cc1ccccc1)NC(=O)N1CCOCC1,MRC-5 SV2,,,CC50,> 64 µM
COc1cccc2c1C(=O)c1c(O)c3c(c(O)c1C2=O)C[C@@](O)(C(=O)CO)C[C@@H]3O[C@H]1C[C@H](N)[C@H](O)[C@H](C)O1,WI-38,MTT,"3.125 µM, 24 h",viability,64.9%
C/C=C(/C)C(=O)O[C@@H]1[C@H](OC(C)=O)c2c(ccc3ccc(=O)oc23)OC1(C)C,WI-38,WST-1,,IC50,120 µM
O=C1CCCCC1=C1Sc2nc3ccc(S(=O)(=O)N4CCCC4)cc3nc2S1,WI-38,MTT,"3.125 µM, 24 h",viability,100%
CC1(C)CC[C@]2(C)CC[C@]3(C)C(=CC[C@@H]4[C@@]5(C)CC[C@H](O)C(C)(C)[C@@H]5CC[C@]43C)[C@@H]2C1,WI-38,WST-1,48 h,IC50,103 µM
COC(=O)c1c(C)ncn1CC(c1c[nH]c2cc(Br)ccc12)c1c[nH]c2cc(Br)ccc12,HaCaT,MTS,24 h,CC50,> 20 µM
O=C(N[C@@H](Cc1ccccc1)C(=O)c1noc(-c2ccccc2)n1)[C@H](Cc1ccccc1)NC(=O)N1CCOCC1,MRC-5 SV2,,,CC50,> 64 µM
O=c1oc2c(O)c(O)cc3c(=O)oc4c(O)c(O)cc1c4c23,CEM-GFP,MTT,48 h,CC50,> 250 µg/mL
O=C(N[C@@H](Cc1ccccc1)C(=O)c1cc(-c2ccccc2)no1)[C@H](Cc1ccccc1)NC(=O)N1CCOCC1 (mixture of isomers),MRC-5 SV2,,,CC50,> 64 µM
CCOC(=O)C(C(C)=O)=C1Sc2nc3ccc(S(=O)(=O)N4CCCC4)cc3nc2S1,WI-38,MTT,"25 µM, 24 h",viability,60.1%
O=C(/C=C/c1ccc(O)c(O)c1)O[C@@H]1C[C@](O)(C(=O)O)C[C@@H](O)[C@H]1O,WI-38,WST-1,48 h,IC50,91.2 µM
"O=C(N[C@@H](Cc1ccccc1)C(=O)c1cc(-c2ccccc2)on1)[C@H](Cc1ccccc1)NC(=O)N1CCOCC1 (single isomer, unassigned)",MRC-5 SV2,,,CC50,> 64 µM
N#CC(C(=O)Nc1cccc(C(F)(F)F)c1)=C1Sc2nc3ccc(S(=O)(=O)N4CCCC4)cc3nc2S1,WI-38,MTT,"50 µM, 24 h",viability,55.4%
CC(=O)OC1c2c(ccc3ccc(=O)oc23)OC(C)(C)C1OC(=O)C(C)(O)C(C)O (stereo not drawn),WI-38,WST-1,,IC50,89.6 µM
COC(=O)c1c(C)ncn1CC(c1c[nH]c2ccc(C)cc12)c1c[nH]c2ccc(C)cc12,HaCaT,MTS,24 h,CC50,> 20 µM
O=c1c(O)c(-c2ccc(O)cc2)oc2cc(O)cc(O)c12,WI-38,WST-1,48 h,IC50,95.4 µM
C[Si](C)(C)c1cc(C(=O)[C@H](Cc2ccccc2)NC(=O)[C@H](Cc2ccccc2)NC(=O)N2CCOCC2)no1 (mixture of isomers),MRC-5 SV2,,,CC50,> 64 µM
CCc1ncn(CC(c2c[nH]c3ccc(C)cc23)c2c[nH]c3ccc(C)cc23)c1C(=O)OC,HaCaT,MTS,24 h,CC50,> 20 µM
COC(=O)[C@]1(O)C[C@@H](O)[C@@H](O)[C@H](OC(=O)/C=C/c2ccc(O)c(O)c2)C1,WI-38,WST-1,,IC50,110 µM
O=C(N[C@@H](Cc1ccccc1)C(=O)c1nc2ccccc2s1)[C@H](Cc1ccccc1)NC(=O)N1CCOCC1,MRC-5 SV2,,,CC50,> 64 µM
